Screening data (PubChem BioAssay)
The list is a sample of the results.
Apaf1 activ: activators of human Apaf-1 apoptosome, primary screen, biochemical, DEVD-Rh110 fluorescence, uHTS. Apoptotic protease-activating factor 1 (Homo sapiens), O14727. Apaf-1 apoptosome caspase-3 activation; hits give low values. activity change, negative = activation, % at 20 µM. 0.31% of 330,000 active. AID 489031, 2010;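 active means activity change at or below -40% at 20 µM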
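Assay system – biochemical Apaf-1 apoptosome reconstitution · Medium – 20 mM HEPES buffer, pH 7.5, containing CHAPS and BSA · Incubation – 30 min preincubation, 50 min reaction, room temperature · Measured by – Caspase-3-released Rh110 fluorescence, 540 nm emission, 480 nm excitation · Read-out – Caspase-3 cleavage activity downstream of Apaf-1 activation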
Rh110 act interf: Rh110 fluorescence interference by putative Apaf-1 activators, confirmation, artefact control for Apaf-1 activator project, biochemical, 20 µM; quenched caspase reaction, Ex480/Em540; 980 tested, under 10 active; shares compounds with Apaf1 activ; AID 504616, 2011; fluorescence interference (activity change), % at 20 µM, hits read low;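 active means mean activity change at or below -40% when tested at 20 µM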
Apaf-1 act conf2: Apaf-1 activators, single-dose retest, confirmation, biochemical, fluorescence, DEVD-Rh110, 20 µM; shares compounds with Apaf1 activ; reconstituted apoptosome caspase-3 activity; hits give low values; activity change, negative = activation, % at 20 µM; 5% of 980 active; AID 504617, 2011;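 active means mean activity change at or below -40%, meaning activation of 40% or more, at 20 µM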
An asterisk follows results filed as active; nt = not tested or not shown.

SMILES	Apaf1 activ	Rh110 act interf	Apaf-1 act conf2
Cc1ccc(-n2nc3ccc(N)cc3n2)c(C)c1	68	nt	nt
COc1ccc(O[C@H]2C=C[C@@H](c3ccccc3)O[C@@H]2CO/N=C(\C)CCN2CCc3nc(-c4ccccc4)c(-c4ccccc4)cc3C2)cc1	48	nt	nt
CC(=O)Nc1ccc(C(=O)COC(=O)c2nc3nc(C)cc(C)n3n2)cc1	41	nt	nt
COc1ccc(C(=O)Nc2ccc(/C(C)=N/NC(=O)c3ccccc3O)cc2)cc1OC	-176*	0	10
CC(C)N=c1cc2n(-c3ccc(Cl)cc3)c3ccccc3nc-2cc1Nc1ccc(Cl)cc1	68	nt	nt
CN(Cc1ccc(Cl)c(Cl)c1)C(=O)c1cccc(S(=O)(=O)N2CCN(Cc3ccccc3)CC2)c1	72	nt	nt
CC(C)NS(=O)(=O)c1ccc(OCC(=O)N(C)Cc2ccccc2)cc1	-555*	8	17
CCOC(=O)CCC(=O)NNC(=O)COc1ccc(C(C)C)cc1Br	-108*	-9	9
COCCn1c(N)c(C(=O)NCc2cccs2)c2nc3ccccc3nc21	95	nt	nt
Cc1cccc(CN2C(=O)c3ccccc3Sc3ccc(C(=O)O)cc32)c1	-53*	10	13
O=C1/C(=C\c2ccc(-c3ccccc3[N+](=O)[O-])o2)C(c2ccccc2)=NN1c1ccccc1	44	nt	nt
OC(CNC1CCCc2ccccc21)COc1ccc2ccccc2c1 (stereo unspecified)	47	nt	nt
O=C(Nc1cccc(CCc2ccccn2)c1)c1cc(F)c(F)cc1Cl	-109*	10	17
Cc1cc(C)c(C(N)=O)c(Nc2cccc3ccccc23)n1	96	nt	nt
C#CCOCCOCCOCCNc1nc(N2CCN(C(=O)CCCCCCCCCCNC(=O)[C@H](CCCCN)n3cc(C)nn3)CC2)nc(N2CCN(C(=O)CCCCCCCCCCNC(=O)[C@@H]([C@H](C)CC)n3cc(CCCCCN)nn3)CC2)n1	82	nt	nt
Cc1noc(NS(=O)(=O)c2ccc(NC(=O)NC(C)(C(F)(F)F)C(F)(F)F)cc2)c1C	-232*	4	14
O=C(NCCc1ccccc1)C1CCCN1C(=O)Nc1ccc(F)cc1 (stereo unspecified)	-43*	6	12
O=c1cc(N/N=C/c2ccccc2)[nH]c(=O)[nH]1	68	nt	nt
Cc1[nH]n(-c2ccccc2)c(=O)c1C(c1cccc([N+](=O)[O-])c1O)c1c(C)[nH]n(-c2ccccc2)c1=O	88	nt	nt
O=C(O)/C=C/C(=O)c1ccc(O)cc1	-83*	-1	0
N=C1SC(c2ccccc2)C(=O)N1c1ncc(Cc2ccccc2Cl)s1 (stereo unspecified)	-171*	-6	11
CC(=O)[C@H]1[C@@H]2C(=O)N(c3cccc(Cl)c3)C(=O)[C@@H]2[C@H]2c3ccccc3C=CN21	73	nt	nt
CCOc1cc(/C=C2\C(=O)N(c3nc(-c4ccc(Br)cc4)cs3)N=C2c2ccccc2)ccc1O	53	nt	nt
Cc1[nH]n(-c2ccccc2)c(=S)c1C=NCCCN=Cc1c(C)[nH]n(-c2ccccc2)c1=S	63	nt	nt
CN(C)CCCNC(=S)NCC(c1ccc(Cl)cc1Cl)c1c[nH]c2ccccc12 (stereo unspecified)	41	nt	nt
SMILES	Apaf1 activ	Rh110 act interf	Apaf-1 act conf2
O=C(O)c1ccc(N2C(=O)/C(=C/c3ccc(-c4ccc([N+](=O)[O-])cc4)o3)C=C2c2ccccc2)cc1	52	nt	nt
CCOC(=O)C1=C(C)OC2(O)c3ccccc3C(=O)C12O (stereo unspecified)	88	nt	nt
Oc1c(Br)cc(Br)cc1C=Nc1ccc2[nH]ncc2c1	84	nt	nt
CCCCCN=C(N)N/N=C/c1c[nH]c2ccc(OC)cc12	78	nt	nt
COc1cc(/C=C2/C(=O)N(c3ccc(C(=O)O)cc3)N=C2C)cc(OC)c1O	78	nt	nt
O[C@@H](c1cc(C(F)(F)F)nc2c(C(F)(F)F)cccc12)[C@H]1CCCCN1	52	nt	nt
COc1ccc(S(=O)(=O)Oc2ccc3cccc(N)c3c2)cc1	88	nt	nt
CC(=O)Nc1ccc(NC(=O)CC2Nc3cccc4cccc(c34)NC2=O)cc1 (stereo unspecified)	96	nt	nt
COc1ccc(C(CNC(=O)c2cc3c(s2)CCC(C)C3)N2CCCC2)cc1 (stereo unspecified)	61	nt	nt
CC(=O)c1cccc(NC(=S)Nc2cccc3ccccc23)c1	81	nt	nt
CC1=[N+](C)c2ccc3ccccc3c2C1(C)C	42	nt	nt
C=CC(=C)CC(NC)c1ccccc1 (stereo unspecified)	-48*	6	1
COc1ccc(C(C(=O)NC2CCCC2)N(Cc2ccc(F)cc2)C(=O)c2ccn[nH]2)cc1OC (stereo unspecified)	-105*	-5	10
